The subject of assay [1] is Botrytis cinerea. Kind of assay: Antifungal activity against Botrytis cinerea infected tomato plant assessed as leaf area with disease after 2 days relative to control. Type of assay: functional. Particulars: 48 h. The essentials: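 Tomato plants (cv. Roter Gnom, four weeks old) received a spray-chamber application of formulated compound in water. A spore suspension was sprayed on 2 days after treatment. Plants were incubated in a greenhouse at 20 °C and 95% rh. Diseased leaf area (%) was assessed 5–6 days after application, when untreated checks were adequately diseased.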

Assay [2] deals with Zymoseptoria tritici. Kind of assay: Antifungal activity against Mycosphaerella graminicola infected in wheat plant assessed as decrease in wheat leaf blotch relative to control. Type of assay: functional. The essentials:
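Wheat plants (cv. Riband, two weeks old) were treated in a spray chamber with formulated compound diluted in water and spray-inoculated with spores 1 day later. They were incubated for 1 day at 22/21 °C (day/night) and 95% rh, then kept in a greenhouse at 22/21 °C and 70% rh. Efficacy was scored 16–19 days after application, against diseased untreated checks.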

Assay [3] concerns Alternaria solani. Briefly: Antifungal activity against Alternaria solani infected in tomato plant assessed as leaf area with disease after 2 days relative to control. Type of assay: functional. Particulars: 48 h. The essentials: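 Four-week-old tomato plants (cv. Roter Gnom) were sprayed in a chamber with formulated compound diluted in water. Plants were spray-inoculated with a spore suspension 2 days later and held in a greenhouse at 22/18 °C (day/night) and 95% rh.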

For assay [4], the target named is Tubulin (Sus scrofa) (UniProt P02554+P02550). Briefly: Induction of porcine tubulin polymerization at 0.24 to 20 ppm by spectrophotometric analysis. It counts as protein assay. The essentials:
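Compound was added at reaction start at 20, 2.2 and 0.24 ppm from a 0.2 mM DMSO solution. The reaction was started at 37 °C and followed by absorbance at 340 nm. Paclitaxel served as positive control and DMSO as negative control.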

Values after ≈ are worked out from the molar mass of the structure shown. Active and inactive are the calls of the source. The calls are words filed in the database; no cut-off is given here. A value given as a limit tells only on which side of the number the result lay.

Tubulin (Sus scrofa), sequence (P02550 whole entry, looked up): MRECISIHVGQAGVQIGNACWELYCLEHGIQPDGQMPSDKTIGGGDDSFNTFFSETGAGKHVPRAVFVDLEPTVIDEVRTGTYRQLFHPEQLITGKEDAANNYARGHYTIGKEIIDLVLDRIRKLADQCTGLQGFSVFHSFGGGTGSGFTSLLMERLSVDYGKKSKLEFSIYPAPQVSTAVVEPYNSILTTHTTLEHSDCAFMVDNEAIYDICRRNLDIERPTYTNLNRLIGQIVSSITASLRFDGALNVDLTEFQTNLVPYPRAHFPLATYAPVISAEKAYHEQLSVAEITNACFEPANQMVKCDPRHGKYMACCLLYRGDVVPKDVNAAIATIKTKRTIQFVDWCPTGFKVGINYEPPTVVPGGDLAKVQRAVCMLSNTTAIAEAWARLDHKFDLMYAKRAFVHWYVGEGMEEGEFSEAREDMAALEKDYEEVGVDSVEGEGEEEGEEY
Tubulin (Sus scrofa), sequence (P02554 whole entry, looked up): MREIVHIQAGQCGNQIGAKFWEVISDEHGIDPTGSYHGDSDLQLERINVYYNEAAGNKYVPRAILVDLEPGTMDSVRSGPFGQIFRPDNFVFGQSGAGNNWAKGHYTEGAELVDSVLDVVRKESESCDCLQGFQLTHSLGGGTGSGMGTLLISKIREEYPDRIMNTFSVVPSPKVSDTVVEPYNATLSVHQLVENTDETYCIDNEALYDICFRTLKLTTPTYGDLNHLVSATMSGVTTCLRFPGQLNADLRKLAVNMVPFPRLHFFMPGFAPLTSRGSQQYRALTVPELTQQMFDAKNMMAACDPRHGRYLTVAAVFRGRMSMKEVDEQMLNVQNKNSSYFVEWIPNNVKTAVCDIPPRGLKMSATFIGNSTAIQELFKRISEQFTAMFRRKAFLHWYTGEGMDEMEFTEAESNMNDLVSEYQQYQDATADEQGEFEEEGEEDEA

In the case of `Cc1nnc(Cl)c(-c2c(F)cc(F)cc2F)c1Cc1ccccc1`, the EC80 (usually the concentration needed for an effect of 80%) in assay [1] is 77 µg/mL (≈ 221 µM); in assay [2] it was 50 µg/mL (≈ 143 µM); in assay [3], 56 µg/mL (≈ 161 µM).

As for `COc1cc(F)c(-c2c(Cl)nnc(C)c2-c2ccc(Cl)nc2)cc1F`, the EC80 in assay [1] is 23 µg/mL (≈ 60.2 µM); in assay [2], 46 µg/mL (≈ 120 µM); in assay [3] it was 19 µg/mL (≈ 49.7 µM).

In the case of `Cc1nnc(Cl)c(-c2c(F)cc(F)cc2F)c1-c1ccc(Cl)cc1`, the values for the concentration for an effect of 80% (EC80) in assay [1], in assay [2] and in assay [3] were 6 µg/mL (≈ 16.3 µM), 2 µg/mL (≈ 5.42 µM) and 2 µg/mL (≈ 5.42 µM), respectively.

For `Cc1nnc(Cl)c(-c2c(F)cc(F)cc2F)c1-c1ccc(Cl)s1`, the EC80 in assay [1] came out at 25 µg/mL (≈ 66.6 µM); in assay [2] it was 41 µg/mL (≈ 109 µM); in assay [3] it was 49 µg/mL (≈ 131 µM). Besides, in assay [4], the outcome was Active.

Turning to `COc1nnc(C)c(-c2ccc(Cl)cc2)c1-c1c(F)cc(F)cc1F`, the EC80 in assay [1] came to 97 µg/mL (≈ 266 µM); in assay [2], 53 µg/mL (≈ 145 µM); in assay [3] it was 57 µg/mL (≈ 156 µM).

With `Cc1nnc(Cl)c(-c2c(F)cccc2F)c1-c1ccc(Cl)nc1`, the concentration for an effect of 80% (EC80) in assay [1] came out at 78 µg/mL (≈ 221 µM); in assay [2], 60 µg/mL (≈ 170 µM); in assay [3] it was 54 µg/mL (≈ 153 µM).

For the molecule `COc1cc(F)cc(F)c1-c1c(Cl)nnc(C)c1-c1ccc(Cl)nc1`, the EC80 is greater than 200 µg/mL in assay [1], 95 µg/mL (≈ 249 µM) in assay [2] and 17 µg/mL (≈ 44.5 µM) in assay [3].

With `Fc1cc(F)c(-c2c(Cl)nnc(Cl)c2-c2ccc(Cl)cc2)c(F)c1`, the EC80 was determined as 127 µg/mL (≈ 326 µM) in assay [1], 96 µg/mL (≈ 246 µM) in assay [2] and 134 µg/mL (≈ 344 µM) in assay [3].

On to `Cc1nnc(C)c(-c2c(F)cc(F)cc2F)c1-c1ccc(Cl)cc1`, for which the results for the EC80 in assay [1], in assay [2] and in assay [3] were 4 µg/mL (≈ 11.5 µM), 14 µg/mL (≈ 40.1 µM) and 18 µg/mL (≈ 51.6 µM), respectively.

`Cc1nnc(Cl)c(-c2c(F)cc(F)cc2F)c1-c1ccc2ccccc2n1`: the concentration for an effect of 80% (EC80) was determined as 1 µg/mL (≈ 2.59 µM) in assay [1], 5 µg/mL (≈ 13 µM) in assay [2] and 4 µg/mL (≈ 10.4 µM) in assay [3].

`CC(=O)O[C@H]1C(=O)[C@@]2(C)[C@H]([C@H](OC(=O)c3ccccc3)[C@]3(O)C[C@H](OC(=O)[C@H](O)[C@@H](NC(=O)c4ccccc4)c4ccccc4)C(C)=C1C3(C)C)[C@]1(OC(C)=O)CO[C@@H]1C[C@@H]2O`: the outcome in assay [4] was Active.

For the molecule `C#Cc1ccc(-c2c(C)nnc(Cl)c2-c2c(F)cc(F)cc2F)cc1`, the EC80 turned out to be 3 µg/mL (≈ 8.36 µM) in assay [1], 1 µg/mL (≈ 2.79 µM) in assay [2] and 1 µg/mL (≈ 2.79 µM) in assay [3].

As to `CSc1nnc(Cl)c(-c2c(F)cc(F)cc2F)c1-c1ccc(Cl)cc1`, the EC80 in assay [1] stood at 124 µg/mL (≈ 309 µM); in assay [2], 90 µg/mL (≈ 224 µM); in assay [3], 42 µg/mL (≈ 105 µM).

As to `COc1nnc(Cl)c(-c2c(F)cc(F)cc2F)c1-c1ccc(Cl)cc1`, the EC80 in assay [1] stood at 58 µg/mL (≈ 151 µM); in assay [2], 14 µg/mL (≈ 36.3 µM); in assay [3], 92 µg/mL (≈ 239 µM).

Consider `CN(C)c1nnc(Cl)c(-c2c(F)cc(F)cc2F)c1-c1ccc(Cl)cc1`, for which the 80% effect concentration (EC80) was determined as 40 µg/mL (≈ 100 µM) in assay [1], 6 µg/mL (≈ 15.1 µM) in assay [2] and 16 µg/mL (≈ 40.2 µM) in assay [3].

With `Cc1nnc(Cl)c(-c2ncc(Cl)cc2Cl)c1-c1ccc(Cl)nc1`, the values for the EC80 in assay [1], in assay [2] and in assay [3] were 15 µg/mL (≈ 38.9 µM), 9 µg/mL (≈ 23.3 µM) and 33 µg/mL (≈ 85.5 µM), respectively.

`Cc1nnc(F)c(-c2c(F)cc(F)cc2F)c1-c1ccc(Cl)cc1`: the values for the EC80 in assay [1], in assay [2] and in assay [3] were 8 µg/mL (≈ 22.7 µM), 191 µg/mL (≈ 542 µM) and 17 µg/mL (≈ 48.2 µM), respectively.

For the molecule `Cc1nnc(O)c(-c2c(F)cc(F)cc2F)c1-c1ccc(Cl)cc1`, the EC80 in assay [1], in assay [2] and in assay [3] was greater than 200 µg/mL each time.

With `COc1cc(F)c(-c2c(Cl)nnc(C)c2-c2ccc(Cl)nc2)c(F)c1`, the values for the EC80 in assay [1], in assay [2] and in assay [3] were 1 µg/mL (≈ 2.62 µM), 3 µg/mL (≈ 7.85 µM) and 1 µg/mL (≈ 2.62 µM), respectively.

On to `Cc1nnc(Cl)c(-c2c(F)cc(F)cc2F)c1-c1ccc(Cl)nc1`, for which the EC80 in assay [1] was 1 µg/mL (≈ 2.7 µM); in assay [2] it was 1 µg/mL (≈ 2.7 µM); in assay [3] it was 2 µg/mL (≈ 5.4 µM).

Values taken from ChEMBL document CHEMBL2016502, “Synthesis and fungicidal activity of tubulin polymerisation promoters. Part 2: pyridazines” (2012).
